Experimental data reported in ChEMBL document CHEMBL4715813, “Allicin-inspired pyridyl disulfides as antimicrobial agents for multidrug-resistant Staphylococcus aureus” (Eur J Med Chem, 2018).
In brackets after ≈: the same amount, converted by molar mass. Activity calls are given as the source filed them. The calls are words filed in the database; no cut-off is given here.

Assays:
[1] = test system: Klebsiella pneumoniae; assay: Antibacterial activity against multidrug-resistant Klebsiella pneumoniae ATCC 700603 assessed as zone of inhibition by disc diffusion method; type: functional
[2] = test system: Escherichia coli; assay: Antibacterial activity against beta-lactam resistant Escherichia coli BAA 2326 assessed as zone of inhibition by disc diffusion method; type: functional
[3] = test system: Staphylococcus aureus; assay: Synergistic antibacterial activity against methicillin-resistant Staphylococcus aureus ATCC 43300 in presence of vancomycin by disc diffusion method; type: functional, organism-based
[4] = test system: Bacillus anthracis; assay: Antibacterial activity against Bacillus anthracis Sterne 34F2 assessed as zone of inhibition by disc diffusion method; type: functional
[5] = test system: Enterococcus faecalis; assay: Antibacterial activity against vancomycin-susceptible Enterococcus faecalis ATCC 29212 assessed as zone of inhibition by disc diffusion method; type: functional
[6] = test system: Staphylococcus aureus; assay: Antibacterial activity against methicillin-susceptible Staphylococcus aureus ATCC 25923 assessed as zone of inhibition by disc diffusion method; type: functional
[7] = test system: Staphylococcus aureus; assay: Antibacterial activity against hospital acquired methicillin-resistant Staphylococcus aureus ATCC 43300 assessed as zone of inhibition by disc diffusion method; type: functional
[8] = test system: Staphylococcus aureus; assay: Antibacterial activity against vancomycin-intermediate resistant Staphylococcus aureus Mu50 ATCC 700699 assessed as zone of inhibition by disc diffusion method; type: functional
[9] = test system: Staphylococcus aureus; assay: Antibacterial activity against vancomycin-resistant Staphylococcus aureus HIP11714 assessed as zone of inhibition by disc diffusion method; type: functional
[10] = test system: Acinetobacter baumannii; assay: Antibacterial activity against Acinetobacter baumannii ATCC 19606 assessed as zone of inhibition by disc diffusion method; type: functional
[11] = test system: Staphylococcus aureus; assay: Antibacterial activity against methicillin-resistant Staphylococcus aureus ATCC 43300 assessed as bacterial growth inhibition incubated for 20 hrs by broth dilution method; type: functional
In short: (§1)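 Broth microdilution: 0.5 McFarland suspension from an overnight culture, diluted 1:100 in cation-adjusted Mueller Hinton broth (CAMHB), given serial dilutions of test agent for 20 h at 37 °C. MIC is the lowest concentration with no visible growth.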

[12] = test system: Staphylococcus aureus; assay: Ratio of MBC to MIC against methicillin-resistant Staphylococcus aureus ATCC 43300; type: functional
In short: (§2)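 For MBC, 5 μL from each well was spotted on agar and incubated overnight; MBC is the lowest concentration with no visible growth. Ratio taken as MBC over MIC.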

[13] = test system: Staphylococcus aureus; assay: Antibacterial activity against heterogeneous vancomycin-intermediate Staphylococcus aureus Mu3 ATCC 700698 assessed as bacterial growth inhibition incubated for 20 hrs by broth dilution method; type: functional; in short: as §1
[14] = test system: Staphylococcus aureus; assay: Bactericidal activity against heterogeneous vancomycin-intermediate Staphylococcus aureus Mu3 ATCC 700698 assessed as bacterial killing incubated for over night; type: functional; in short: as §2
[15] = test system: Staphylococcus aureus; assay: Bactericidal activity against vancomycin-intermediate resistant Staphylococcus aureus Mu50 ATCC 700699 assessed as bacterial killing incubated for over night; type: functional; in short: as §2
[16] = test system: Staphylococcus aureus; assay: Ratio of MBC to MIC against vancomycin-intermediate resistant Staphylococcus aureus Mu50 ATCC 700699; type: functional; in short: as §2
[17] = test system: Staphylococcus aureus; assay: Bactericidal activity against Vancomycin-resistant Staphylococcus aureus HIP11714 assessed as bacterial killing incubated for over night; type: functional; in short: as §2
[18] = test system: Staphylococcus aureus; assay: Ration of MBC to MIC against Vancomycin-resistant Staphylococcus aureus HIP11714; type: functional; in short: as §2
[19] = test system: Staphylococcus aureus; assay: Antibiofilm activity against methicillin-resistant Staphylococcus aureus assessed as disruption of preformed biofilm at 1 to 5 times of MIC incubated for 20 hrs by crystal violet staining based assay; type: functional, organism-based
[20] = test system: Staphylococcus aureus; assay: Synergistic antibacterial activity against vancomycin-resistant Staphylococcus aureus HIP14300 assessed as fractional inhibitory concentration index incubated for 20 hrs in presence of vancomycin by checkerboard titration assay; type: functional
In short: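 Checkerboard: VRSA HIP14300 as a 0.5 McFarland suspension diluted 1:100 in CAMHB, inoculated into twofold serial dilutions of disulfide and vancomycin, sealed, 20 h at 37 °C. Growth read by MTT staining with DMSO solubilization. ΣFIC = FIC1h + FICVAN; synergy ≤ 0.5, indifferent >0.5–≤4, antagonism >4.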

[21] = test system: Staphylococcus aureus; assay: Antibacterial activity against heterogeneous vancomycin-intermediate Staphylococcus aureus Mu3 ATCC 700698 assessed as inhibition of bacterial growth between 2 and 4 passages at 0.5 times of MIC incubated for 20 hrs by resistant development assay; type: functional, organism-based
In short: (§3)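 Serial passage with hVISA Mu3, VISA and VRSA strains grown at 0.5× MIC of agent (± equimolar vancomycin). […] MIC was read visually at each passage.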

[22] = test system: Staphylococcus aureus; assay: Antibacterial activity against methicillin-susceptible Staphylococcus aureus ATCC 25923 in presence of 5% v/v serum; type: functional
[23] = test system: Staphylococcus aureus; assay: Antibacterial activity against methicillin-susceptible Staphylococcus aureus ATCC 25923 in presence of 10% v/v serum; type: functional
[24] = test system: Staphylococcus aureus; assay: Antibacterial activity against methicillin-susceptible Staphylococcus aureus ATCC 25923 assessed as delayed bacterial proliferation at 0.5 times of MIC for 15 hrs; type: functional, organism-based
[25] = test system: Staphylococcus aureus; assay: Bacteriostatic activity against methicillin-susceptible Staphylococcus aureus ATCC 25923 assessed as reduction in colony forming unit at 1 times of MIC measured up to 4 hrs by time kill assay; type: functional, organism-based; details: time hrs <=4
In short: (§4)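 Time-kill: a 1:100 dilution of 0.5 McFarland S. aureus […] suspension was exposed to 0, 1 and 4× MIC. At 0, 1, 2 and 4 h, samples were serially diluted in PBS and plated on MHA. CFU were counted after 30 h incubation.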

[26] = test system: Staphylococcus aureus; assay: Bacteriostatic activity against methicillin-susceptible Staphylococcus aureus ATCC 25923 assessed as reduction in colony forming unit at 4 times of MIC measured up to 4 hrs by time kill assay; type: functional, organism-based; in short: as §4
[27] = test system: Staphylococcus aureus; assay: Bacteriostatic activity against methicillin-susceptible Staphylococcus aureus ATCC 25923 assessed as reduction in bacterial metabolism at 0.25 to 1 times of MIC incubated for 1 hr by C12-resazurin dye based fluorescence assay; type: functional, organism-based
[28] = test system: Staphylococcus aureus; assay: Induction of membrane permeabilization in methicillin-susceptible Staphylococcus aureus ATCC 25923 assessed as cell viability at 1 to 5 times of MIC incubated for 5 mins by SYTO9 and PI staining based fluorescence assay; type: functional, organism-based
In short: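 S. aureus […] was grown to OD600 0.4 in LB, washed with PBS and resuspended in 100 mM potassium phosphate pH 7.0 with 5 mM MgSO4. […] Controls were DMSO 5% and nisin 25 μg/mL. SYTO 9/propidium iodide staining ran 15 min at r.t. in the dark, and the green/red ratio (ex 485; em 535/595 nm) was read. Data are mean ± SEM, n = 3.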

[29] = test system: Staphylococcus aureus; assay: Induction of intracellular oxidant species generation in Staphylococcus aureus ATCC 25923 after 1 hr by colorimetric based NBT assay; type: functional, organism-based
In short: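 Cells at OD600 1.5 in HBSS mixed with 1 mg/mL aqueous NBT and agent (added from 2 mM stock) or DMSO/water, shaken for 1 h at 37 °C. Stopped with 0.1 M HCl and centrifuged; pellet formazan solubilized in DMSO/KOH/HBSS and read at OD560.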

[30] = test system: Staphylococcus aureus; assay: Antibacterial activity against heterogeneous vancomycin-intermediate Staphylococcus aureus Mu3 ATCC 700698 assessed as bacterial growth inhibition measured between 5 to 7 passages by broth dilution method; type: functional; in short: as §3
[31] = test system: Staphylococcus aureus; assay: Antibacterial activity against vancomycin-resistant Staphylococcus aureus HIP11714 assessed as bacterial growth inhibition by measuring fold increase in MIC between 5 to 7 passages by broth dilution method; type: functional

`CCCCCCCCSSc1ccccn1` was tested, and the “diameter of the inhibition zone (DIZ)” value [1] was 0 mm, the “diameter of the inhibition zone (DIZ)” value [2] was 0 mm and the Activity [3] was “Active”. The “diameter of the inhibition zone (DIZ)” value [4] was 48 mm, the “diameter of the inhibition zone (DIZ)” value [5] was 12 mm and the “diameter of the inhibition zone (DIZ)” value [6] was 30 mm. The “diameter of the inhibition zone (DIZ)” value [7] was 38 mm, the “diameter of the inhibition zone (DIZ)” value [8] was 43 mm and the “diameter of the inhibition zone (DIZ)” value [9] was 38 mm. The “diameter of the inhibition zone (DIZ)” value [10] was 0 mm, the MIC [11] was 6.25 µM (≈ 1.6 µg/mL) and the Ratio [12] was greater than 8. It also gave an MIC [13] of 12.5 µM (≈ 3.19 µg/mL), an MBC [14] greater than 50 µM and an MBC [15] of 25 µM (≈ 6.39 µg/mL). The Ratio [16] was 8, the MBC [17] was greater than 50 µM and the Ratio [18] was greater than 8. The Activity [19] was “Dose-dependent effect”, the FIC [20] was “<=0.5” and the Activity [21] was “Active”. For the same compound, the MIC [22] was 25 µM, the MIC [23] was 25 µM and the Activity [24] was “Active”. The Activity [25] was “Active”, the Activity [26] was “Active” and the Activity [27] was “Active”. For the same compound, the Activity [28] was “inactive”, the Activity [29] was “Active” and the MIC [30] was greater than 50 µM. For the same compound, the “fold change (FC)” value [31] was greater than 2.
